Measurements as given in ChEMBL document CHEMBL1667763, “4-anilinoquinoline triazines: a novel class of hybrid antimalarial agents” (Eur J Med Chem, 2011).
Converted amounts (≈) assume the structure as drawn. The source made the active and inactive calls. No cut-off for these calls is given here.

Legend:
[1] = Inhibition of beta-hematin formation after 16 hrs; assay type: functional
Procedure, shortened: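 Plasma came from male Swiss mice (15–20 g) infected with 1 × 10⁵ infected RBCs. Blood was drawn at 50% parasitemia by cardiac puncture into 2.0% citrate and spun at 4 °C. Hemin substrate ([…]) and compound were incubated in 100 mM acetate buffer, pH 5.1, at 37 °C for 16 h with shaking. The pellet was washed in SDS buffers. IC50 was the mean of three experiments in triplicate.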

[2] = system: Plasmodium falciparum 3D7; assay: Selectivity index, IC50 for african green monkey Vero cells to IC50 for Plasmodium falciparum 3D7
Plasmodium falciparum = assay: Antimalarial activity against chloroquine-sensitive Plasmodium falciparum 3D7 infected in erythrocytes after 72 hrs by syber green 1 assay; conditions: 3D7, 72 h
Plasmodium yoelii [3] = assay: Antimalarial activity against chloroquine-resistant Plasmodium yoelii N-67 infected in Swiss mouse assessed as suppression of parasitaemia level at 50 mg/kg, ip qd for 4 days; assay type: functional; conditions: route intraperitoneal
Procedure, shortened: (§1)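 Swiss mice (22±2 g), groups of five, inoculated with 1×10^6 P. yoelii N-67 parasitized RBC on day 0; compounds as aqueous suspension with a few drops Tween 80, given intraperitoneally in 0.2 mL once daily days 0–3. Parasitemia from thin blood smears days 4–6, group mean % suppression vs untreated controls; survivors counted on day 28.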

Plasmodium yoelii [4] = assay: Antimalarial activity against chloroquine-resistant Plasmodium yoelii N-67 infected in Swiss mouse assessed as mouse survival at 50 mg/kg, ip qd for 4 days; assay type: functional, organism-based; parameters: dose 50 mg/kg; procedure, shortened: as §1
Plasmodium yoelii [5] = assay: Antimalarial activity against chloroquine-resistant Plasmodium yoelii N-67 infected in Swiss mouse assessed as suppression of parasitaemia level at 25 mg/kg, ip qd for 4 days; assay type: functional; conditions: route intraperitoneal; procedure, shortened: as §1
Plasmodium yoelii [6] = assay: Antimalarial activity against chloroquine-resistant Plasmodium yoelii N-67 infected in Swiss mouse assessed as suppression of parasitaemia level at 100 mg/kg, po qd for 4 days; assay type: functional
Procedure, shortened: as §1, with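 “orally” for “intraperitoneally”, “0.1” for “0.2”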

Plasmodium yoelii [7] = assay: Antimalarial activity against chloroquine-resistant Plasmodium yoelii N-67 infected in Swiss mouse assessed as mouse survival at 50 mg/kg, po qd for 4 days; assay type: functional, organism-based; parameters: dose 50 mg/kg
Procedure, shortened: as §1, with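 “orally” for “intraperitoneally”, “0.1” for “0.2”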

Plasmodium yoelii [8] = assay: Antimalarial activity against chloroquine-resistant Plasmodium yoelii N-67 infected in Swiss mouse assessed as mouse survival at 100 mg/kg, po qd for 4 days; assay type: functional, organism-based; parameters: dose 100 mg/kg
Procedure, shortened: as §1, with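 “orally” for “intraperitoneally”, “0.1” for “0.2”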

Plasmodium yoelii [9] = assay: Antimalarial activity against chloroquine-resistant Plasmodium yoelii N-67 infected in Swiss mouse assessed as suppression of parasitaemia level at 50 mg/kg, po qd for 4 days; assay type: functional
Procedure, shortened: as §1, with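 “orally” for “intraperitoneally”, “0.1” for “0.2”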

Plasmodium yoelii [10] = assay: Antimalarial activity against chloroquine-resistant Plasmodium yoelii N-67 infected in Swiss mouse assessed as mouse survival at 25 mg/kg, ip qd for 4 days; assay type: functional, organism-based; parameters: dose 25 mg/kg; procedure, shortened: as §1

Row | SMILES | Selectivity Index [2] | IC50 (Plasmodium falciparum) | also measured
1 | CCN(CC)CCCC(C)Nc1ccnc2cc(Cl)ccc12 (centres undefined) [CHLOROQUINE] | – | – | IC50 [1]: 3.65 mg/L (≈ 11.4 µM)
2 | CN1CCN(c2nc(Nc3ccccc3)nc(Nc3ccc(Nc4ccnc5cc(Cl)ccc45)cc3)n2)CC1 | 92.06 | 0.00585 µM | –
3 | Cc1ccccc1Nc1nc(N)nc(Nc2ccc(Nc3ccnc4cc(Cl)ccc34)cc2)n1 | 163.54 | 0.0296 µM | –
4 | Cc1ccccc1Nc1nc(NCCCN2CCOCC2)nc(Nc2ccc(Nc3ccnc4cc(Cl)ccc34)cc2)n1 | 418.75 | 0.0134 µM | –
5 | CCN(CC)CCNc1nc(Nc2ccccc2)nc(Nc2ccc(Nc3ccnc4cc(Cl)ccc34)cc2)n1 | 79.47 | 0.0604 µM | –
6 | CNc1nc(Nc2ccccc2)nc(Nc2ccc(Nc3ccnc4cc(Cl)ccc34)cc2)n1 | 290.68 | 0.019 µM | –
7 | CCN(CC)CCNc1nc(Nc2ccc(C)cc2)nc(Nc2ccc(Nc3ccnc4cc(Cl)ccc34)cc2)n1 | 64.38 | 0.0828 µM | –
8 | CCCCNc1nc(Nc2ccc(C)cc2)nc(Nc2ccc(Nc3ccnc4cc(Cl)ccc34)cc2)n1 | 101.03 | 0.0445 µM | –
9 | Clc1ccc2c(Nc3ccc(Nc4nc(NCc5ccccc5)nc(Nc5ccccc5)n4)cc3)ccnc2c1 | 151.04 | 0.0336 µM | –
10 | Nc1nc(Nc2ccccc2)nc(Nc2ccc(Nc3ccnc4cc(Cl)ccc34)cc2)n1 | 132.63 | 0.0415 µM | –
11 | Cc1ccc(Nc2nc(NCCCN3CCOCC3)nc(Nc3ccc(Nc4ccnc5cc(Cl)ccc45)cc3)n2)cc1 | 610.98 | 0.00703 µM | Activity (Plasmodium yoelii [3]): 100%; IC50 [1]: 2.85 mg/L (≈ 4.78 µM); Activity (Plasmodium yoelii [4]): inactive
12 | Cc1ccc(Nc2nc(Nc3ccc(Nc4ccnc5cc(Cl)ccc45)cc3)nc(N3CCN(C)CC3)n2)cc1 | 36.39 | 0.0124 µM | –
13 | Clc1ccc2c(Nc3ccc(Nc4nc(Nc5ccccc5)nc(NC5CCCCC5)n4)cc3)ccnc2c1 | 76.97 | 0.0648 µM | –
14 | CCN1CCN(c2nc(Nc3ccccc3)nc(Nc3ccc(Nc4ccnc5cc(Cl)ccc45)cc3)n2)CC1 | 192.66 | 0.00592 µM | Activity (Plasmodium yoelii [3]): 100%; IC50 [1]: 2.69 mg/L (≈ 4.87 µM); Activity (Plasmodium yoelii [4]): inactive
15 | CN1CCN(c2nc(Nc3ccccc3)nc(Nc3cccc(Nc4ccnc5cc(Cl)ccc45)c3)n2)CC1 | 223.4 | 0.0472 µM | –
16 | Clc1ccc2c(Nc3cccc(Nc4nc(NCCCN5CCOCC5)nc(Nc5ccccc5)n4)c3)ccnc2c1 | 90.51 | 0.111 µM | –
17 | Cc1ccc(Nc2nc(Nc3ccc(Nc4ccnc5cc(Cl)ccc45)cc3)nc(NC3CCCCC3)n2)cc1 | 137.42 | 0.074 µM | –
18 | CCN(CC)CCNc1nc(Nc2ccccc2)nc(Nc2cccc(Nc3ccnc4cc(Cl)ccc34)c2)n1 | 135.37 | 0.292 µM | –
19 | CCCCNc1nc(Nc2ccccc2)nc(Nc2cccc(Nc3ccnc4cc(Cl)ccc34)c2)n1 | 156.25 | 0.0263 µM | Activity (Plasmodium yoelii [3]): 100%; IC50 [1]: 2.55 mg/L (≈ 4.99 µM); Activity (Plasmodium yoelii [4]): inactive
20 | Cc1ccccc1Nc1nc(Nc2ccc(Nc3ccnc4cc(Cl)ccc34)cc2)nc(N2CCN(C)CC2)n1 | 16.33 | 0.0189 µM | –
21 | CNc1nc(Nc2ccc(Nc3ccnc4cc(Cl)ccc34)cc2)nc(Nc2ccccc2C)n1 | 240.35 | 0.0376 µM | –

Row | SMILES | Selectivity Index [2] | IC50 (Plasmodium falciparum) | also measured
22 | CCN(CC)CCNc1nc(Nc2ccc(Nc3ccnc4cc(Cl)ccc34)cc2)nc(N2CCCCC2)n1 | 59.71 | 0.0388 µM | –
23 | CCN1CCN(c2nc(Nc3ccc(C)cc3)nc(Nc3ccc(Nc4ccnc5cc(Cl)ccc45)cc3)n2)CC1 | 35.61 | 0.0119 µM | –
24 | Clc1ccc2c(Nc3ccc(Nc4nc(NCCCN5CCOCC5)nc(N5CCCCC5)n4)cc3)ccnc2c1 | 170.18 | 0.0231 µM | Activity (Plasmodium yoelii [5]): 100%; Activity (Plasmodium yoelii [6]): 100%; Activity (Plasmodium yoelii [7]): inactive; Activity (Plasmodium yoelii [3]): 100%; Activity (Plasmodium yoelii [8]): Active; Activity (Plasmodium yoelii [9]): 100%; Activity (Plasmodium yoelii [10]): inactive; IC50 [1]: 2.71 mg/L (≈ 4.72 µM); Activity (Plasmodium yoelii [4]): Active
25 | Cc1ccc(Nc2nc(NCCCN3CCOCC3)nc(Nc3cccc(Nc4ccnc5cc(Cl)ccc45)c3)n2)cc1 | 321.48 | 0.0346 µM | Activity (Plasmodium yoelii [3]): 100%; IC50 [1]: 2.7 mg/L (≈ 4.53 µM); Activity (Plasmodium yoelii [4]): inactive
26 | Cc1ccccc1Nc1nc(Nc2ccc(Nc3ccnc4cc(Cl)ccc34)cc2)nc(NC2CCCCC2)n1 | 449.8 | 0.163 µM | –
27 | Clc1ccc2c(Nc3ccc(Nc4nc(NC5CCCCC5)nc(N5CCCCC5)n4)cc3)ccnc2c1 | 189.52 | 0.313 µM | –
28 | Cc1ccc(Nc2nc(N)nc(Nc3ccc(Nc4ccnc5cc(Cl)ccc45)cc3)n2)cc1 | 134.89 | 0.0119 µM | –
29 | CCN1CCN(c2nc(Nc3ccc(C)cc3)nc(Nc3cccc(Nc4ccnc5cc(Cl)ccc45)c3)n2)CC1 | 229.5 | 0.041 µM | –
30 | Cc1ccccc1Nc1nc(NCc2ccccc2)nc(Nc2ccc(Nc3ccnc4cc(Cl)ccc34)cc2)n1 | 2129.68 | 0.0278 µM | –
31 | CCCCNc1nc(Nc2ccc(Nc3ccnc4cc(Cl)ccc34)cc2)nc(Nc2ccccc2C)n1 | 821.15 | 0.0315 µM | Activity (Plasmodium yoelii [3]): 100%; IC50 [1]: 2.96 mg/L (≈ 5.64 µM); Activity (Plasmodium yoelii [4]): inactive
32 | CCN1CCN(c2nc(Nc3ccc(Nc4ccnc5cc(Cl)ccc45)cc3)nc(N3CCCCC3)n2)CC1 | 124.85 | 0.0297 µM | Activity (Plasmodium yoelii [5]): 100%; Activity (Plasmodium yoelii [6]): 100%; Activity (Plasmodium yoelii [7]): inactive; Activity (Plasmodium yoelii [3]): 100%; Activity (Plasmodium yoelii [8]): Active; Activity (Plasmodium yoelii [9]): 100%; Activity (Plasmodium yoelii [10]): inactive; IC50 [1]: 2.79 mg/L (≈ 5.13 µM); Activity (Plasmodium yoelii [4]): Active
33 | Clc1ccc2c(Nc3ccc(Nc4nc(NCCCN5CCOCC5)nc(Nc5ccccc5)n4)cc3)ccnc2c1 | 154.29 | 0.00301 µM | Activity (Plasmodium yoelii [5]): 100%; Activity (Plasmodium yoelii [6]): 100%; Activity (Plasmodium yoelii [3]): 100%; Activity (Plasmodium yoelii [8]): inactive; Activity (Plasmodium yoelii [10]): inactive; IC50 [1]: 2.98 mg/L (≈ 5.12 µM); Activity (Plasmodium yoelii [4]): Active
34 | Cc1ccc(Nc2nc(Nc3cccc(Nc4ccnc5cc(Cl)ccc45)c3)nc(N3CCN(C)CC3)n2)cc1 | 226.18 | 0.0432 µM | –
35 | CCN1CCN(c2nc(Nc3ccc(Nc4ccnc5cc(Cl)ccc45)cc3)nc(Nc3ccccc3C)n2)CC1 | 2.58 | 0.102 µM | –
36 | CCCCNc1nc(Nc2ccccc2)nc(Nc2ccc(Nc3ccnc4cc(Cl)ccc34)cc2)n1 | 287.22 | 0.0185 µM | Activity (Plasmodium yoelii [3]): 100%; IC50 [1]: 3.08 mg/L (≈ 6.03 µM); Activity (Plasmodium yoelii [4]): inactive
37 | CNc1nc(Nc2ccc(C)cc2)nc(Nc2ccc(Nc3ccnc4cc(Cl)ccc34)cc2)n1 | 491.91 | 0.00641 µM | Activity (Plasmodium yoelii [3]): 100%; IC50 [1]: 3.16 mg/L (≈ 6.54 µM); Activity (Plasmodium yoelii [4]): inactive
38 | CN1CCN(c2nc(Nc3ccc(Nc4ccnc5cc(Cl)ccc45)cc3)nc(N3CCCCC3)n2)CC1 | 106.35 | 0.0348 µM | –
39 | Cc1ccc(Nc2nc(NCc3ccccc3)nc(Nc3ccc(Nc4ccnc5cc(Cl)ccc45)cc3)n2)cc1 | 79.44 | 0.0635 µM | –
40 | CCN(CC)CCNc1nc(Nc2ccc(Nc3ccnc4cc(Cl)ccc34)cc2)nc(Nc2ccccc2C)n1 | 136.49 | 0.0261 µM | –
41 | Clc1ccc2c(Nc3ccc(Nc4nc(NCc5ccccc5)nc(N5CCCCC5)n4)cc3)ccnc2c1 | 98.42 | 0.235 µM | –
42 | CCN1CCN(c2nc(Nc3ccccc3)nc(Nc3cccc(Nc4ccnc5cc(Cl)ccc45)c3)n2)CC1 | 90.51 | 0.0601 µM | –
